Results from ChEMBL document CHEMBL1157562, “Piperazinyl glutamate pyridines as potent orally bioavailable P2Y12 antagonists for inhibition of platelet aggregation” (J Med Chem, 2010).

Experiments:
P2Y purinoceptor 12 = P2Y purinoceptor 12 (Homo sapiens, UniProt Q9H244); assay: Displacement of [33P]ADP from human recombinant P2Y12 receptor expressed in CHO cells; type: cell-based
Method in brief: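 Washed membranes from CHO cells expressing synthetic human P2Y12, incubated 1 h at room temperature with 0.2 nM 33P-MeSADP in 50 mM Tris/100 mM NaCl/1 mM EDTA. Compound was tested as a 7-point 3-fold series in triplicate. Nonspecific binding was defined with 300 nM 2-MeSADP, followed by filtration.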

[1] = Antiplatelet aggregation activity against adenosine diphosphate-induced human platelet rich plasma assessed as inhibition of platelet aggregation by turbidimetric method; type: functional; conditions: Homo sapiens, Platelet, Plasma
Method in brief: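 Human PRP, prepared by two-step centrifugation and adjusted to 330 000 platelets/μL with PPP. Compound was preincubated 5 min at 37 °C in 0.5% DMSO, then 20 μM ADP was added. OD626 was read kinetically for 15 min at 37 °C with mixing between reads.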

Platelet = assay: Relative potency, ratio of IC50 for drug to IC50 for AZD-6140 for platelet aggregation in human platelet rich plasma; type: functional

Sequence of P2Y purinoceptor 12 (Q9H244 whole entry): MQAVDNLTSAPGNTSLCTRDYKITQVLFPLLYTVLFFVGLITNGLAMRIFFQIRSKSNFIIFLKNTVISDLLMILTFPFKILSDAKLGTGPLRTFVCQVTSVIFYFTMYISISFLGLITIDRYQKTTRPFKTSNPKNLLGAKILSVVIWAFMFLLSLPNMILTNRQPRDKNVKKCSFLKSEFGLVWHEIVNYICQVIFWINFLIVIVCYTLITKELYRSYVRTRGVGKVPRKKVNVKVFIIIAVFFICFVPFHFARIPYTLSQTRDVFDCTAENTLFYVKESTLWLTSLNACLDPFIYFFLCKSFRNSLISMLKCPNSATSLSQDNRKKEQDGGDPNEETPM

Structure (SMILES)	Ki (P2Y purinoceptor 12) [nM]	IC50 [1] [nM]	Ratio IC50 (Platelet)
CCCCCOC(=O)N1CCN(C(=O)[C@H](CCC(=O)O)NC(=O)c2cc(OC3CCN(S(=O)(=O)CC)CC3)cc(-c3ccccc3)n2)CC1	5.1	5300	5
CCCCCOC(=O)N1CCN(C(=O)[C@H](CCC(=O)O)NC(=O)c2cc(C(=O)NCC)cc(-c3ccccc3)n2)CC1	13	9700	13
CCCCOC(=O)N1CCN(C(=O)[C@H](CCC(=O)O)NC(=O)c2cc(OCC3CCN(S(=O)(=O)CC)CC3)cc(-c3ccccc3)n2)CC1	5.3	3000	2.8
CCCCCOC(=O)N1CCN(C(=O)[C@H](CCC(=O)O)NC(=O)c2cc(OC3CCN(C)CC3)cc(-c3ccccc3)n2)CC1	5	1800	1.8
CCCCOC(=O)N1CCN(C(=O)[C@H](CCC(=O)O)NC(=O)c2cc(OCC3CCN(C(=O)OCC)CC3)cc(-c3ccccc3)n2)CC1	7.6	4000	2.2
CCCCCOC(=O)N1CCN(C(=O)[C@H](CCC(=O)O)NC(=O)c2cc(N3CCCCC3)cc(-c3ccccc3)n2)CC1	5.5	16000	18
CCCCCOC(=O)N1CCN(C(=O)[C@H](CCC(=O)O)NC(=O)c2cc(CCCCN(C)C)cc(-c3ccccc3)n2)CC1	3.3	1000	1
CCCCOC(=O)N1CCN(C(=O)[C@H](CCC(=O)O)NC(=O)c2cc(OCC3CCN(C)CC3)cc(-c3ccccc3)n2)CC1	2.5	240	0.38
CCCCCCOC(=O)N1CCN(C(=O)[C@H](CCC(=O)O)NC(=O)c2cc(O)cc(-c3ccccc3)n2)CC1	20	21000	21
CCCCOC(=O)N1CCN(C(=O)[C@H](CCC(=O)O)NC(=O)c2cc(O)cc(-c3ccccc3)n2)CC1	31	8800	9.7
CCCCCOC(=O)N1CCN(C(=O)[C@H](CCC(=O)O)NC(=O)c2cc(OCCO)cc(-c3ccccc3)n2)CC1	31	12000	10
CCCCOC(=O)N1CCN(C(=O)[C@H](CCC(=O)O)NC(=O)c2cc(OC(=O)N(C)CC3CCOCC3)cc(-c3ccccc3)n2)CC1	1.5	590	0.87
CCCCOC(=O)N1CCN(C(=O)[C@H](CCC(=O)O)NC(=O)c2cc(OC3CCOCC3)cc(-c3ccccc3)n2)CC1	10	4100	6.3
CCCCCOC(=O)N1CCN(C(=O)[C@H](CCC(=O)O)NC(=O)c2cc(CCCCOC)cc(-c3ccccc3)n2)CC1	8.3	4200	4.5
CCCCCOC(=O)N1CCN(C(=O)[C@H](CCC(=O)O)NC(=O)c2cc(NC(=O)CN3CCN(C)CC3)cc(-c3ccccc3)n2)CC1	2.3	4300	4.1
CCOC(=O)N1CCN(C(=O)[C@H](CCC(=O)O)NC(=O)c2cc(N3CCC(N)CC3)cc(-c3ccccc3)n2)CC1	10	2800	8.1
CCCCCOC(=O)N1CCN(C(=O)[C@H](CCC(=O)O)NC(=O)c2cc(OC(=O)N3CC[C@H](OC)C3)cc(-c3ccccc3)n2)CC1	4.9	690	1
CCCCCOC(=O)N1CCN(C(=O)[C@H](CCC(=O)O)NC(=O)c2cc(NC(=O)OCCCN)cc(-c3ccccc3)n2)CC1	1.9	5700	3.9
CCCCCOC(=O)N1CCN(C(=O)[C@H](CCC(=O)O)NC(=O)c2cc(N3CCC(COCCC)CC3)cc(-c3ccccc3)n2)CC1	22	8900	12
CCCCOC(=O)N1CCN(C(=O)[C@H](CCC(=O)O)NC(=O)c2cc(N3CCC(NC)CC3)cc(-c3ccccc3)n2)CC1	2.7	1200	0.86
CCCCCOC(=O)N1CCN(C(=O)[C@H](CCC(=O)O)NC(=O)c2cc(C(=O)NCCOC)cc(-c3ccccc3)n2)CC1	7.9	8000	18

Structure (SMILES)	Ki (P2Y purinoceptor 12) [nM]	IC50 [1] [nM]	Ratio IC50 (Platelet)
CCCCCOC(=O)N1CCN(C(=O)[C@H](CCC(=O)O)NC(=O)c2cc(OCC3CCN(C(=O)COC)CC3)cc(-c3ccccc3)n2)CC1	12	1300	1.3
CCOC(=O)N1CCN(C(=O)[C@H](CCC(=O)O)NC(=O)c2cc(OCCCOC)cc(-c3ccccc3)n2)CC1	69	8200	11
CCOC(=O)N1CCN(C(=O)[C@H](CCC(=O)O)NC(=O)c2cc(O)cc(-c3ccccc3)n2)CC1	62	24000	41
CCOC(=O)N1CCN(C(=O)[C@H](CCC(=O)O)NC(=O)c2cc(OCC)cc(-c3ccccc3)n2)CC1	94	31000	44
CCCCCCOC(=O)N1CCN(C(=O)[C@H](CCC(=O)O)NC(=O)c2cc(N3CCC(N4CCCC4)CC3)cc(-c3ccccc3)n2)CC1	2.6	1200	2.3
CCCCCOC(=O)N1CCN(C(=O)[C@H](CCC(=O)O)NC(=O)c2cc(C(N)=O)cc(-c3ccccc3)n2)CC1	7.5	8900	9
CCCCCOC(=O)N1CCN(C(=O)[C@H](CCC(=O)O)NC(=O)c2cc(NCCOC)cc(-c3ccccc3)n2)CC1	9.8	3200	4.9
CCCCCOC(=O)N1CCN(C(=O)[C@H](CCC(=O)O)NC(=O)c2cc(NC(=O)NCC3CCNCC3)cc(-c3ccccc3)n2)CC1	1.4	5600	3.8
CCCCCOC(=O)N1CCN(C(=O)[C@H](CCC(=O)O)NC(=O)c2cc(CCC(=O)N3CCOCC3)cc(-c3ccccc3)n2)CC1	3.7	3100	2.4
CCCCOC(=O)N1CCN(C(=O)[C@H](CCC(=O)O)NC(=O)c2cc(OCCCO)cc(-c3ccccc3)n2)CC1	6.9	2900	5.1
CCOC(=O)N1CCN(C(=O)[C@H](CCC(=O)O)NC(=O)c2cc(N(C)CCO)cc(-c3ccccc3)n2)CC1	87	57000	26
CCCCCOC(=O)N1CCN(C(=O)[C@H](CCC(=O)O)NC(=O)c2cc(C(=O)NCCCOC)cc(-c3ccccc3)n2)CC1	6.1	4600	12
CCCCOC(=O)N1CCN(C(=O)[C@H](CCC(=O)O)NC(=O)c2cc(OC3CCN(S(=O)(=O)CC)CC3)cc(-c3ccccc3)n2)CC1	7.6	3300	3.1
CCCCOC(=O)N1CCN(C(=O)[C@H](CCC(=O)O)NC(=O)c2cc(OC(=O)N(C)C)cc(-c3ccccc3)n2)CC1	2	1100	1.1
CCCCOC(=O)N1CCN(C(=O)[C@H](CCC(=O)O)NC(=O)c2cc(OC3CCNC3)cc(-c3ccccc3)n2)CC1 (stereo partly drawn)	3.7	2600	1.3
CCCCCOC(=O)N1CCN(C(=O)[C@H](CCC(=O)O)NC(=O)c2cc(C(=O)N(C)C3CCN(C)CC3)cc(-c3ccccc3)n2)CC1	11	350	0.83
CCCCOC(=O)N1CCN(C(=O)[C@H](CCC(=O)O)NC(=O)c2cc(OCC3CCN(CCOC)CC3)cc(-c3ccccc3)n2)CC1	5.3	620	0.53
CCCCOC(=O)N1CCN(C(=O)[C@H](CCC(=O)O)NC(=O)c2cc(NCCOC)cc(-c3ccccc3)n2)CC1	2.4	3200	2.4
CCOC(=O)N1CCN(C(=O)[C@H](CCC(=O)O)NC(=O)c2cc(OCc3ccccc3)cc(-c3ccccc3)n2)CC1	28	31000	42
CCCCOC(=O)N1CCN(C(=O)[C@H](CCC(=O)O)NC(=O)c2cc(OCCCOC)cc(-c3ccccc3)n2)CC1	5.9	2200	3.9
